For this data set, the target named is T1, Nuclear receptor subfamily 1 group I member 2 (Homo sapiens, UniProt O75469).
T1 sequence (O75469 whole entry): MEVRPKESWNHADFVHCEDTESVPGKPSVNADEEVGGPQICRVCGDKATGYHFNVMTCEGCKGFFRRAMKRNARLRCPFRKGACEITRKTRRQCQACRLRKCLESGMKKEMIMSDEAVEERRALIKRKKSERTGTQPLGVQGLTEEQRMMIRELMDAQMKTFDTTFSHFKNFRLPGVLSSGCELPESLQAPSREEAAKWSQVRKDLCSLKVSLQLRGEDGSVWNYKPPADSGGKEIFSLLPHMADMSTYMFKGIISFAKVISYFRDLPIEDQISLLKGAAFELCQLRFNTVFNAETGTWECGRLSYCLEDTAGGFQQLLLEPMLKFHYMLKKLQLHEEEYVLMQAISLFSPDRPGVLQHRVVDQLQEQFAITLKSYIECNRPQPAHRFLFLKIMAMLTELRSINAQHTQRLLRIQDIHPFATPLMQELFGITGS
Put plainly: Agonist activity at PXR in human HepG2 cells transfected with PXR siRNA at 10 to 50 uM incubated for 24 hrs. The data set is classed as cell-based. To be noted: hepg2, 24 h. The method in brief: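 HepG2 cells reverse-transfected with PXR siRNA using lipofectamine RNAiMAX; after 24 h silencing, treated with compound for a further 24 h. PXR and CYP3A4 transcription responses measured.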

On to `C/C(=C\CC/C(C)=C/CC[C@]1(C)CCc2cc(O)cc(C)c2O1)CC/C=C(\C)C(=O)O`, for which the Activity result is “Not Active”.

The values are drawn from ChEMBL document CHEMBL4402582, “Garcinoic Acid Is a Natural and Selective Agonist of Pregnane X Receptor” (J Med Chem, 2020).
